In the library only some 3.5% were active in any assay of this set; here they are far more common.
RGS4 block: inhibitors of human RGS4 | B-score at 10 µM | actives 0.45% (n = 310,000) | HEK293 M3R/RGS4 inducible, Fluo-4 calcium flux; stronger effect = higher value; triggered by carbachol at its EC20 | P49798;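 active means B-score, a plate-corrected calcium signal, over three deviations above library mean, with baseline fluorescence within five deviations of library mean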;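 further: RGS4 expression induced by doxycycline in cells with stable M3 receptor; B-score is computed from the integrated fluorescence ratio over baseline after carbachol; higher B-score means a larger calcium signal and so more RGS4 inhibition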
Target sequence (P49798 whole entry, looked up): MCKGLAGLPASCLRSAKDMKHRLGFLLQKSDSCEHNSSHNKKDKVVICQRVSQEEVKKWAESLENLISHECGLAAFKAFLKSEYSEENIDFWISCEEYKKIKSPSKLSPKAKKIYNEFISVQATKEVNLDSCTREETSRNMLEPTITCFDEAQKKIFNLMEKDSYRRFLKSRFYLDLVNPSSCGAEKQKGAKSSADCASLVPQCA
RGS4 act: RGS4 potentiation or activation; HEK293 M3R/inducible RGS4, carbachol calcium flux Fluo4; stronger effect = lower value; B-score at 10 µM; actives 0.92% (n = 310,000);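 active means B-score of the integrated calcium signal more than 4 SD below the library mean, with starting fluorescence not abnormally high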;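 further: negative B-score means reduced calcium response which marks RGS4 activation or potentiation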
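Material: Inducible-RGS4 HEK293 cells carrying M3 receptor; also added: carbachol at ECmax as muscarinic agonist stimulus; incubation: compound preincubation 20 min at room temperature before agonist; signal: Fluo4-AM (2 µM) calcium-flux fluorescence, kinetic read; measure: integrated calcium ratio converted to B score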
MrgX1 antagonist: antagonists of human MrgX1 receptor. Q96LB2. MRGX1-HEK293 calcium flux, Fluo-4, BAM8-22 antagonism; stronger effect = lower value. B-score at 10 µM. actives 1.3% (n = 310,000). AID 588676;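 active means calcium-response B-score plate-corrected more than 3 library SD below zero, starting fluorescence within 5 deviations, no agonist response on first addition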;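 further: peak minus trough fluorescence over baseline after final BAM8-22 challenge near maximal dose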
Target sequence (Q96LB2 whole entry, looked up): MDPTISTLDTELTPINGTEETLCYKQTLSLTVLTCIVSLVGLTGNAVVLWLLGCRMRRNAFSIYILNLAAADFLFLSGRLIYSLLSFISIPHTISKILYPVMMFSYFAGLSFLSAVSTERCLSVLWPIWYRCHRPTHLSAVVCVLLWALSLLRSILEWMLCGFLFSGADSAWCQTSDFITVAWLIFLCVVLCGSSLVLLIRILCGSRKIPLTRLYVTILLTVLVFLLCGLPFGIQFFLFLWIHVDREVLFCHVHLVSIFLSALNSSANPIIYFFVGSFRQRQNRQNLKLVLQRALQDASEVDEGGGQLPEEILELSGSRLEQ
MrgX1 allo act: allosterically activates human MrgX1 receptor signaling; Q96LB2; MrgX1-HEK293, Fluo-4 calcium flux, FDSS; stronger effect = higher value; B-score at 10 µM; actives 0.63% (n = 310,000); AID 588675;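 active means plate-corrected calcium response at least 3 library SD above typical, normal starting fluorescence, not activating the receptor alone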;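 further: compound read alongside a low EC10 to EC30 dose of BAM8-22 agonist; peak minus trough fluorescence over baseline measured at the second addition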
MrgX1 ag: agonists of human MrgX1 receptor. Q96LB2. MrgX1-HEK293 cells, Fluo-4 calcium fluorescence, agonist mode; stronger effect = higher value. B-score at 10 µM. actives 0.44% (n = 310,000). AID 588627;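 active means calcium response B-score plate-corrected fluorescence ratio at least 3 library SD, with starting fluorescence B-score inside 5 SD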
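System – MrgX1-expressing HEK293 cells · Incubation – cells plated overnight, dye loaded 0.5 h 37 °C, 0.5 h room temperature · Technique – kinetic Fluo-4 NW fluorescence of intracellular calcium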
MrgX1 antag conf: reconfirmed antagonist of human MrgX1 receptor signaling | shares compounds with MrgX1 antagonist | MrgX1-HEK293, BAM8-22 calcium flux, Fluo-4; stronger effect = lower value | remaining BAM8-22 calcium response % of control (stronger effect = lower value), % at 10 µM | actives 19% (n = 2,300);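 active means remaining agonist calcium response no higher than 100% minus 3 SD of agonist-only control wells, with starting fluorescence near control levels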;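 further: agonist BAM8-22 given at a near maximal EC90 to ECmax level; peak minus minimum fluorescence divided by baseline after agonist addition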
HEK293 Ca flux: counter-screen for MrgX1 antagonists: effect in parental HEK293 cells; shares compounds with MrgX1 antagonist; Fluo-4 calcium fluorescence, FDSS; fluorescence ratio F(max-min)/F0 at 10 µM; actives 2% (n = 4,000); AID 624111;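 active means duplicate-averaged calcium fluorescence ratio at least three times the standard deviation of buffer wells, a nonspecific response in parental cells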
HEK293 Ca counter: MrgX1 allosteric activator counter-screen hit in parental HEK293 cells; shares compounds with MrgX1 antagonist; parental HEK293 calcium flux, Fluo-4 fluorescence ratio; stronger effect = higher value; fluorescence ratio F(max-min)/F0 at 10 µM; actives 0.4% (n = 4,000);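 active means calcium fluorescence ratio, averaged over duplicates, at least 3 SD of the buffer-well ratio, meaning a nonspecific response in receptor-free cells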;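 further: untransfected parental HEK293 lacking MrgX1 used as counterscreen for MrgX1 allosteric activators; fluorescence change taken during the second addition on a kinetic imager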
HEK293 Ca cntr2: counter-screen for MrgX1 activators: effect in parental HEK293 cells. fluorescence ratio F(max-min)/F0 at 10 µM. Fluo-4 calcium fluorescence (FDSS); stronger effect = higher value. actives 8.7% (n = 4,000). shares compounds with MrgX1 antagonist;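 active means calcium fluorescence ratio at least three times the spread of buffer wells, meaning a non-specific response in parental cells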
Active calls of the source: *; i = inactive; · = no result given.

SMILES | RGS4 block | RGS4 act | MrgX1 antagonist | MrgX1 allo act | MrgX1 ag | MrgX1 antag conf | HEK293 Ca flux | HEK293 Ca counter | HEK293 Ca cntr2
CCOc1cc(/C=N/NC(=O)c2ccncc2)ccc1OC(=O)c1ccco1 | i | i | i | i | i | · | · | · | ·
CCC(=O)Nc1ccccc1C(=O)OCC(=O)c1ccc2ccccc2c1 | i | i | -6.3* | i | i | i | i | i | i
Nc1nnnn1/N=C/c1ccccc1OCc1ccc(Cl)cc1Cl | i | i | -4.76* | i | i | i | i | i | i
Cc1cc(C)c(S(=O)(=O)N2CCCCC2C(=O)O)c(C)c1 (stereo not drawn) | i | i | i | i | i | · | · | · | ·
COC(=O)c1cc(OC)c(OC)cc1NC(=S)N1CCCCC1 | i | i | -6.76* | i | i | i | i | i | i
Cc1ccc(F)cc1NC(=O)CN1C(=O)NC2(CCCc3ccccc32)C1=O (stereo not drawn) | i | i | i | i | i | · | · | · | ·
Cc1ccc(-c2cc(-c3ccccc3Cl)[nH]n2)c(O)c1 | i | i | i | i | i | · | · | · | ·
CC1(C)CC2CC(C)(CN2CC(=O)C(C#N)c2ccccc2)C1 (stereo not drawn) | i | i | -8.69* | i | i | i | i | i | i
Cc1ccc(NC(=O)COC(=O)[C@H](C)NC(=O)c2ccccc2)cc1S(=O)(=O)N1CCOCC1 | i | i | i | i | i | · | · | · | ·
CCOc1ccc(S(=O)(=O)Nc2ccc(S(=O)(=O)N3CCCCC3)cc2)cc1 | i | i | -5.33* | i | i | i | i | i | i
COc1ccccc1N1CCN(C(=O)CN(c2ccc(C)c(C)c2)S(C)(=O)=O)CC1 | i | i | -4.75* | i | i | i | i | i | i
O=C(O)COc1ccc(Cl)cc1CO | i | i | -4.75* | i | i | i | i | i | i
Cc1nc(N2CCCCCC2)c2ccccc2n1 | i | i | -4.75* | i | i | i | i | i | i
CCCCc1cc(=O)oc2cc(C)cc(OC(C)C(=O)NC(Cc3c[nH]c4ccc(O)cc34)C(=O)O)c12 (stereo not drawn) | i | i | i | i | i | · | · | · | ·
COC(=O)c1c(C)nc2ccccc2c1C(=O)O | i | i | i | i | i | · | · | · | ·
CCc1cc2ccccc2nc1SCC(=O)N1CCN(C(=O)c2ccco2)CC1 | i | i | · | · | · | · | · | · | ·
COc1cc(CN(C)C(C)C(=O)Nc2ccc([N+](=O)[O-])cc2Cl)ccc1OC(F)F (stereo not drawn) | i | i | -21.3* | i | i | i | i | i | i
CC(C)Cn1c(=O)c2ccccc2n2c(CCC(=O)O)nnc12 | i | i | i | i | i | · | · | · | ·
CC(C)c1ccc(NC(=O)C2CC(=O)N(C(C)C)C2)cc1 (stereo not drawn) | i | i | -8.96* | i | i | i | i | i | i
Cc1ccc(NC(=S)NCCc2ccccc2)c(C)c1 | i | i | -5.18* | i | i | i | i | i | i
COc1ccc(C(=O)N2CCC(C(=O)O)CC2)c2ccccc12 | i | i | i | i | i | · | · | · | ·
O=C(NNC(=O)C1CCCCC1)c1ccncc1 | i | i | i | i | i | · | · | · | ·
CCNc1ccc2noc3c2c1C(=O)c1ccccc1-3 | i | i | -4.75* | i | i | i | 0.579* | i | i
Cc1cc(OCc2cc(C(=O)N(C)C(C)c3ccccn3)no2)cc(C)c1Cl (stereo not drawn) | i | i | i | i | i | · | · | · | ·
COc1ccccc1C(=O)COC(=O)CNS(=O)(=O)c1ccc(C)c(C)c1 | i | i | i | i | i | · | · | · | ·
SMILES | RGS4 block | RGS4 act | MrgX1 antagonist | MrgX1 allo act | MrgX1 ag | MrgX1 antag conf | HEK293 Ca flux | HEK293 Ca counter | HEK293 Ca cntr2
Cc1cccc(OCC(=O)NCCCNC(=O)c2cnccn2)c1 | i | i | i | i | i | · | · | · | ·
c1csc(-c2nc(CN3CCSCC3)cs2)c1 | i | i | i | i | i | · | · | · | ·
CCOC(=O)CN(Cc1ccccc1)C(=O)OC(C)(C)C | i | i | i | i | i | · | · | · | ·
Cn1c(-c2nonc2N)nc2ccccc21 | i | i | i | i | i | · | · | · | ·
CCc1ccc(C2CC(c3ccccc3Cl)Nc3nc(N)nn32)cc1 (stereo not drawn) | i | i | -5.07* | i | i | i | i | i | i
C/C(CC(=O)Nc1ccc(Cl)cc1Cl)=N\NC(=O)C(=O)N1CCCC1 | i | i | i | i | i | · | · | · | ·
CN(CC(=O)Nc1c(Cl)cccc1Cl)C(=O)C1CSC2(C)CCC(=O)N12 (stereo not drawn) | i | i | -6.82* | i | i | i | i | i | i
CC(NC(=O)CSc1nc2ccc(N)cc2s1)c1ccccc1 (stereo not drawn) | i | i | -5.53* | i | i | i | i | i | i
CC1CCCCC1NC(=O)/C(C#N)=C/c1ccccc1F (stereo not drawn) | i | i | i | i | i | · | · | · | ·
COc1ccc(OC)c(Nc2c3ccccc3nc3ccccc23)c1 | i | i | i | i | i | · | · | · | ·
CCOC(=O)C1=C(C)Nc2nc(C)nn2C1c1ccc(OC)c(OC)c1 (stereo not drawn) | i | i | -6.74* | i | i | i | i | i | i
Cc1ccc2cc(CN(c3ccccc3C)S(=O)(=O)c3ccccc3)c(=O)[nH]c2c1 | i | i | i | i | i | · | · | · | ·
Cc1cc(N2C(=O)CC(N3CCN(c4ccc(C(=O)c5cccs5)cc4)CC3)C2=O)no1 (stereo not drawn) | i | i | -5.04* | i | i | i | i | i | i
Cc1cc(C)nc(/N=C(\N)Nc2ccc([N+](=O)[O-])cc2)n1 | i | i | i | i | i | · | · | · | ·
CC(C)Cn1c(-c2ccc(C#N)cc2)nc2c1c(=O)[nH]c(=O)n2CC(C)C | i | i | i | i | i | · | · | · | ·
O=C(CCc1nc(-c2cccs2)no1)Nc1cnc2ccccc2c1 | i | i | -5.56* | i | i | 83.9%* | i | i | i
CC(=O)NC(=O)COC(=O)/C=C/c1c(C)nn(Cc2c(Cl)cccc2Cl)c1Cl | i | i | i | i | i | · | · | · | ·
CCOC(=O)c1sc(NC(=S)NC(=O)c2cccc(Cl)c2)c(C(=O)OCC)c1C | i | i | -4.87* | i | i | i | i | i | i
